# KCNQ1 pot: potentiators or activators of human KCNQ1 potassium channel | P51787 | CHO-K1 KCNQ1, thallium flux FluxOR fluorescence; hits give high values | B-score at 10 µM | 310,000 compounds, 0.35% hits | AID 2648;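 active = fluorescence ratio B-score, a plate-corrected score, at least three library SD, with initial intensity B-score within 5 SD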
# Target sequence (P51787 whole entry, looked up): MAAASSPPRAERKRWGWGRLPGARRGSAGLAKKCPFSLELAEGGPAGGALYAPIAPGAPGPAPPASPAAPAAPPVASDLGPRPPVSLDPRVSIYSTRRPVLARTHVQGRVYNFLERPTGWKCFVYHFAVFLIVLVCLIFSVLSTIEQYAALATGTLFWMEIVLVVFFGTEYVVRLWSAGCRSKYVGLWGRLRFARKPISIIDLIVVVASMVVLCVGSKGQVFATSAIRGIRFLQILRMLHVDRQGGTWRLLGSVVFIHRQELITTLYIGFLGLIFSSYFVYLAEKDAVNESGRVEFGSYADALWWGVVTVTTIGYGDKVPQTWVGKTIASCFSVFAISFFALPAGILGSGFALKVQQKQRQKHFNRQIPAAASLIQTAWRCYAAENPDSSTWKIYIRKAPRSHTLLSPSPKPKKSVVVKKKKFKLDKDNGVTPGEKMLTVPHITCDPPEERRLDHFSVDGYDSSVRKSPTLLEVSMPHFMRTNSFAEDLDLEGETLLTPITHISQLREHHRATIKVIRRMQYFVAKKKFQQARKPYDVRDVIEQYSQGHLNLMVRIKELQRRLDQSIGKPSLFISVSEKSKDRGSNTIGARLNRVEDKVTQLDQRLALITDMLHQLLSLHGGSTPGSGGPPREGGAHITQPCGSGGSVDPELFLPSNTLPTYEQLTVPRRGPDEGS
#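 System: Stable KCNQ1 CHO-K1 line | Incubation: 90 min dye loading and 20 min compound exposure, both at room temperature | Measure: Ratio B score | Medium: Assay buffer for compound exposure, DMSO matched across wells | Compound dosing: Single-concentration screen | Probe or stimulus: K+/Tl+ depolarizing stimulus | Measured by: Kinetic FluxOR fluorescence, 10 s baseline plus 110 s post-stimulus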
# KCNK3 inh: human KCNK3 channel inhibition, primary screen. CHO-KCNK3 thallium flux, FluxOR fluorescence; hits give low values. O14649. B-score at 10 µM. 340,000 compounds, 0.84% hits;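 active = B-score under library mean minus 4 SD, starting fluorescence ratio at most library mean plus 5 SD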;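 also: more negative B-score means stronger inhibition of thallium flux through KCNK3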
# hERG rescue: hERG (human) protection from proarrhythmic block | Q12809 | CHO-hERG, FluxOR thallium flux, dofetilide IC70 present | activation (rescue from dofetilide block), less the hit threshold, % at 10 µM | 310,000 compounds, 0.51% hits | AID 1511;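 active = activation above the mean of controls blocked by dofetilide plus 5 SD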;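 also: thallium influx through hERG after potassium depolarization seen as dye fluorescence rise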
# KCNK9 block: human KCNK9 channel inhibition; Q9NPC2; HEK293 KCNK9, FluxOR thallium flux fluorescence; hits give low values; B-score at 10 µM; 310,000 compounds, 1.2% hits; AID 488922;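 active = ratio B-score over 3 SD below the library mean, with starting fluorescence within 5 SD of its mean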;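 also: negative B-score means less thallium flux so channel inhibition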
# KCNQ1 inh: blocks the human KCNQ1 potassium channel; P51787; CHO-K1 KCNQ1, FluxOR thallium flux fluorescence; hits give high values; B-score at 10 µM; 310,000 compounds, 1.3% hits; AID 2642;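 active = compounds whose thallium flux B-score, printed positive for inhibition, exceeds three library SD while starting fluorescence stays within three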;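 also: channel opened by potassium depolarization with thallium stimulus after 20 min compound exposure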
# KCNK9 block conf: confirmation of human KCNK9 potassium channel inhibitors. shares compounds with KCNK9 block. HEK293 KCNK9 cells, FluxOR thallium flux fluorescence. inhibition, % at 10 µM. 4,900 compounds, 43% hits. AID 492992;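 active = thallium signal inhibited by more than 5 SD of the compound-free buffer control wells, on both duplicate plates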
# Kir2-1 spec: mouse Kir2.1 off-target activity of KCNK9 modulators | shares compounds with KCNK9 block | Kir2.1 cells, FluxOR thallium flux fluorescence | inhibition, % at 10 µM | 4,900 compounds, 4% hits;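 active = thallium signal drop more than 5 SD beyond the mean of the no-compound control wells, seen in both duplicate plates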;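 also: signal is fluorescence rise after thallium addition divided by baseline fluorescence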
# HEK293 Tl ctr: non-induced cell nonspecific activity of KCNK9 modulators. non-induced KCNK9-HEK293, FluxOR thallium flux. inhibition, % at 10 µM. shares compounds with KCNK9 block. AID 492997. 4,900 compounds, 40% hits;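 active = thallium signal drop beyond 5 SD of the untreated control mean, on both duplicate plates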
# Numbers stand for hits; i = inactive; nt = no result shown. Shown are actives, neighbours in structure and some others; about 3.1% of the full set was active somewhere.
SMILES,KCNQ1 pot,KCNK3 inh,hERG rescue,KCNK9 block,KCNQ1 inh,KCNK9 block conf,Kir2-1 spec,HEK293 Tl ctr
CCOc1ccc(CCNC(=O)CCCn2nc(C)c3c(C)n(-c4ccccc4)nc3c2=O)cc1,i,i,i,i,i,nt,nt,nt
COC(=O)c1ccccc1C(=O)N1CCC(CCC(=O)NC2CC2)CC1,i,i,i,i,i,nt,nt,nt
CCCCn1nnc(NC(=O)c2ccc(-c3cccc(Cl)c3)o2)n1,i,i,i,i,i,nt,nt,nt
Cc1ccc(Cl)c(OCCCCN(C)Cc2ccccc2)c1,i,i,i,i,i,nt,nt,nt
Cc1cc(N(C)N)nc(NC(=O)NS(=O)(=O)c2ccccc2Cl)n1,i,i,i,i,i,nt,nt,nt
COc1ccc(-c2csc(NC(=O)c3ccc(C(C)(C)C)cc3)c2C(=O)O)cc1,i,i,i,i,i,i,i,i
O=C(CC12CC3CC(CC(C3)C1)C2)NC(=S)Nc1ccc(CN2CCOCC2)cc1,i,i,i,i,i,nt,nt,nt
CN(C)C(=O)CSc1nnc(-c2ccc(S(=O)(=O)N3CCCC3)cc2)n1C,i,i,i,i,i,nt,nt,nt
O=C(O)C[C@H]1c2cc(F)ccc2S(=O)(=O)N1C1CCN(Cc2ccccc2)CC1,i,i,i,i,i,nt,nt,nt
COc1ccccc1/C=C/CN1CCCC(CO)(Cc2cccc(Cl)c2)C1 (centres undefined),i,i,i,i,i,i,i,i
Cn1c(=O)[nH]c(=O)c2c1nc(Br)n2Cc1ccccc1F,i,i,i,i,i,i,i,i
Cc1ccc(C)c(-c2cc(C(=O)N/N=C/c3cccnc3)c3ccccc3n2)c1,i,-9.95,i,-12.9,i,53.5%,i,31.5%
C(=N\N1CCN(Cc2cccc3ccccc23)CC1)/c1cccs1,i,i,i,i,i,i,i,i
Cc1ccc(S(=O)(=O)NN2C(=O)/C(=C/c3cccc(F)c3)SC2=S)cc1,10,i,i,i,i,i,i,i
CC(Oc1ccc(Br)cc1Br)C(=O)Nc1cccnc1Cl (centres undefined),i,i,i,i,i,nt,nt,nt
O=C(OC1C2CCC1C1CN(CCc3ccccc3)CC12)c1ccccc1 (centres undefined),i,i,i,i,i,i,i,i
CC(C)(C)n1nnnc1C(c1cccs1)N1CCCc2ccccc21 (centres undefined),i,i,i,-9.9,i,i,i,i
O=C(Nc1cccc(-n2cnnn2)c1)c1ccncc1,i,i,i,i,i,nt,nt,nt
CCN1C(=O)[C@H]2[C@@H](c3ccc(-c4cccc(Cl)c4)cc3)N[C@@](CC(C)C)(C(=O)OC)[C@H]2C1=O,nt,i,nt,nt,nt,nt,nt,nt
CCOC(=O)c1c(CN2CCN(C)CC2)n(C)c2cc(Br)c(OC)cc12,i,i,i,i,i,nt,nt,nt
Cc1ccc(CNCC2CCCO2)s1 (centres undefined),i,i,i,i,i,nt,nt,nt
CCOc1cc(/C=C2\C(=O)N(Cc3ccc(C)cc3)C(C)=C2C(=O)OC)ccc1O,i,i,i,-11,7,41%,i,32%
O=C(N/N=C\c1cccc(Cl)c1)c1ccc(Cn2cc(Br)c([N+](=O)[O-])n2)o1,i,i,i,-16,i,68%,i,32%
Cc1cccc(NC(=O)CSCC(=O)N(C)Cc2c(F)cccc2Cl)c1,i,i,i,i,i,i,i,i
Cc1csc(=O)n1CCC(=O)OCC(=O)c1c(N)n(CC(C)C)c(=O)n(C)c1=O,i,i,i,i,i,nt,nt,nt
SMILES,KCNQ1 pot,KCNK3 inh,hERG rescue,KCNK9 block,KCNQ1 inh,KCNK9 block conf,Kir2-1 spec,HEK293 Tl ctr
Cc1ccc2nc(N3CCN(S(=O)(=O)c4ccc(C)c(Cl)c4)CC3)c(C#N)cc2c1,i,i,i,i,i,nt,nt,nt
Cc1nc(N2CCN(C(=O)c3ccco3)CC2)c2c3c(sc2n1)CCCC3,i,i,i,i,i,nt,nt,nt
O=[N+]([O-])c1ccc(CSc2nnc(SCc3ccc(Cl)cc3)s2)cc1,i,i,i,-9.3,i,45%,i,46%
Cc1ccccc1NC(=O)c1ccc2c(c1)OCCO2,i,i,i,i,i,nt,nt,nt
O=C(NCc1ccccc1)C12CN(Cc3ccccc3)CC1C(c1cccc([N+](=O)[O-])c1)=NO2 (centres undefined),i,i,i,i,i,i,i,i
CC(C)CN1C(=S)SC(C)(C)C1n1oc(=O)n(-c2ccccc2)c1=O (centres undefined),i,i,i,i,i,i,i,i
Nc1ccc2c(c1)N1CCN=C1S2,i,i,i,i,i,nt,nt,nt
CCOC(=O)Cc1c(C)nc2c(-c3ccc(OC)cc3)c(C)nn2c1C,i,i,i,i,i,i,i,i
COc1ccc(C(=O)C2CCCN(Cc3cccc4c3OCO4)C2)cc1OC (centres undefined),i,i,i,i,i,i,i,i
COc1ccc(OC)c(-c2csc(N(Cc3ccco3)C(=O)c3cccs3)n2)c1,i,i,i,-12,7,49%,i,43%
COc1cc(/C=C2\SC(=S)N(NS(=O)(=O)c3ccc(C)cc3)C2=O)cc(OC)c1OC,i,i,i,i,i,i,i,i
N#CCCn1nc(-c2ccccc2)c2ccccc2c1=O,i,i,i,i,i,nt,nt,nt
CC1CCN(C(=O)C2CCN(S(=O)(=O)c3ccc4c(c3)CC(C)N4C(=O)C3CC3)CC2)CC1 (centres undefined),i,i,i,i,i,nt,nt,nt
CC(C)N1C(=O)CSC1c1ccc(Br)cc1 (centres undefined),i,i,i,i,i,nt,nt,nt
O=C(NCc1ccc(Cl)cc1)C1CCN(S(=O)(=O)c2ccc(F)cc2)CC1,i,i,i,i,i,nt,nt,nt
COc1c(C)cc(C(=O)C2CCCN(C(=O)c3ccc4[nH]ccc4c3)C2)cc1C (centres undefined),i,i,i,i,i,i,i,i
CC(C)(C)c1ccc(C(=O)C2CCCN(C(=O)c3ccccn3)C2)cc1 (centres undefined),i,i,i,i,i,nt,nt,nt
c1ccc(C2Oc3ccccc3C3CC(c4cccs4)=NN32)cc1 (centres undefined),i,i,i,i,i,nt,nt,nt
CCN(CC)c1ccc(/C=N/n2c(C)nc3ccccc3c2=O)cc1,i,i,i,i,i,nt,nt,nt
CCOC(=O)COc1nc(-c2ccc(C)cc2)cc(-c2ccco2)c1C#N,i,i,i,i,i,nt,nt,nt
COc1ccc(C(=O)NC(=S)Nc2ccc(CN3CCOCC3)cc2)cc1Cl,i,i,i,i,i,i,i,i
COc1ccccc1CN=C1NC(=O)C(CC(=O)Nc2ccc(C(C)=O)cc2)S1 (centres undefined),i,i,i,i,i,nt,nt,nt
O=[N+]([O-])c1cccc(-c2ccc3nnc(SCc4cccnc4)n3n2)c1,nt,i,nt,nt,nt,nt,nt,nt
CN1/C(=C\C=Nc2ccc3ccccc3c2)C(C)(C)c2ccccc21,nt,i,nt,nt,nt,nt,nt,nt

# Bioassay records deposited in PubChem by Johns Hopkins Ion Channel Center.
